Reference: ChEMBL document CHEMBL1148785, “Second generation tetrahydroquinoline-based protein farnesyltransferase inhibitors as antimalarials” (J Med Chem, 2007)

Columns and labels:
Plasmodium falciparum [1] = experiment: Antimalarial activity against Plasmodium falciparum K1; assay type: functional; settings: read-out: ED50 (the source's name)
How it was run: (§1)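 Asynchronous culture in type A+ erythrocytes at 0.5% parasitemia and 0.5% hematocrit, grown in RPMI-1640 with 20% heat-inactivated human A+ plasma. Compound was serially diluted from a top final 5 µM, with DMSO vehicle as 100% growth. Plates ran 48 h at 37 °C under 5% CO2/5% O2/90% N2, then [3H]-hypoxanthine (0.3 µCi) for 24 h. Filter-harvested counts were corrected for the uninfected-RBC background. ED50 by linear regression; duplicates averaged.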

[2] = Inhibition of Plasmodium falciparum protein farnesyltransferase by scintillation proximity assay
Plasmodium falciparum [3] = experiment: Inhibition of Plasmodium falciparum protein farnesyltransferase at 5 nM by scintillation proximity assay
Plasmodium falciparum [4] = experiment: Antimalarial activity against Plasmodium falciparum 3D7; assay type: functional; settings: read-out: ED50 (the source's name); how it was run: as §1
Plasmodium falciparum [5] = experiment: Inhibition of Plasmodium falciparum protein farnesyltransferase at 50 nM by scintillation proximity assay
Plasmodium falciparum [6] = experiment: Inhibition of Plasmodium falciparum protein farnesyltransferase at 0.5 nM by scintillation proximity assay

SMILES	EC50 (Plasmodium falciparum [1]; Plasmodium falciparum, K1)	IC50 [2]	inhibition (Plasmodium falciparum [3])	EC50 (Plasmodium falciparum [4]; Plasmodium falciparum, 3D7)	inhibition (Plasmodium falciparum [5])	inhibition (Plasmodium falciparum [6])	EC50 (Plasmodium falciparum [1])	EC50 (Plasmodium falciparum [4])
Cn1cncc1CN1CC(N(CC(=O)NC(C)(C)C)S(=O)(=O)c2c[nH]cn2)Cc2cc(C#N)ccc21 (stereo not given)	> 5000 nM	800 nM	14%	> 5000 nM	15%	10%		
Cn1cncc1CN1CC(N(CC2CCN(C(=O)C(C)(C)C)CC2)S(=O)(=O)c2ccccn2)Cc2cc(C#N)ccc21 (stereo not given)	75 nM	1.2 nM	17%	48 nM	99%	76%		
COC(=O)N1CCC(CN(C2Cc3cc(C#N)ccc3N(Cc3cncn3C)C2)S(=O)(=O)c2ccccn2)CC1 (stereo not given) [listing 1 of 3 here]		0.58 nM					15 nM	16 nM
Cn1cncc1CN1CC(N(CC2CCN(C(=O)CC(F)(F)F)CC2)S(=O)(=O)c2ccccn2)Cc2cc(C#N)ccc21 (stereo not given)	55 nM	2 nM	30%	43 nM	98%	77%		
COC(=O)N1CCC(CN(C2Cc3cc(C#N)ccc3N(Cc3cncn3C)C2)S(=O)(=O)c2ccccn2)CC1 (stereo not given) [listing 2 of 3 here]		2.7 nM					75 nM	95 nM
Cn1cncc1CN1CC(N(CC(=O)NC(C)(C)C)S(=O)(=O)c2ccc(F)cc2)Cc2cc(C#N)ccc21 (stereo not given)	5000 nM	42 nM	33%	> 5000 nM	71%	30%		
Cn1cncc1CN1CC(N(CC(=O)OC(C)(C)C)C(=O)c2ccccc2)Cc2cc(C#N)ccc21 (stereo not given)	> 5000 nM	> 50 nM		> 5000 nM				
CC(=O)N1CCC(CN(C2Cc3cc(C#N)ccc3N(Cc3cncn3C)C2)S(=O)(=O)c2ccccn2)CC1 (stereo not given)	95 nM	2.4 nM	29%	37 nM	94%	65%		
COC(=O)N1CCC(CN(C2Cc3cc(C#N)ccc3N(Cc3cncn3C)C2)S(=O)(=O)c2ccccn2)CC1 (stereo not given) [listing 3 of 3 here]		0.29 nM					13 nM	11 nM
Cn1cncc1CN1CC(N(CC2CCN(S(C)(=O)=O)CC2)S(=O)(=O)c2ccccn2)Cc2cc(C#N)ccc21 (stereo not given)	50 nM	0.9 nM	45%	62 nM	99%	93%		
Cc1cc(C(=O)N(CC(=O)OC(C)(C)C)C2Cc3cc(C#N)ccc3N(Cc3cncn3C)C2)no1 (stereo not given)	> 5000 nM	> 50 nM		> 5000 nM				
CCNC(=O)N1CCC(CN(C2Cc3cc(C#N)ccc3N(Cc3cncn3C)C2)S(=O)(=O)c2ccccn2)CC1 (stereo not given)	65 nM	0.65 nM	60%	67 nM	98%	95%		
Cn1cnc(S(=O)(=O)N(CCCCC(=O)NCCN)C2Cc3cc(C#N)ccc3N(Cc3cncn3C)C2)c1 (stereo not given)	130 nM	0.9 nM		250 nM				
Cn1cnc(S(=O)(=O)N(Cc2ccsc2)C2Cc3cc(C#N)ccc3N(Cc3cncn3C)C2)c1 (stereo not given)	2 nM	0.4 nM		12 nM	99%			
Cn1cnc(C(=O)N(CC(=O)OC(C)(C)C)C2Cc3cc(C#N)ccc3N(Cc3cncn3C)C2)c1 (stereo not given)	> 5000 nM	> 50 nM		> 5000 nM				
CC(C)C(=O)N1CCC(CN(C2Cc3cc(C#N)ccc3N(Cc3cncn3C)C2)S(=O)(=O)c2ccccn2)CC1 (stereo not given)	13 nM	0.6 nM	24%	18 nM	98%	91%		
Cn1cncc1CN1CC(N(CC2CCN(C(=O)c3ccc(Cl)cc3)CC2)S(=O)(=O)c2ccccn2)Cc2cc(C#N)ccc21 (stereo not given)	1700 nM	900 nM	0%	460 nM	26%	7%		

SMILES	EC50 (Plasmodium falciparum [1]; Plasmodium falciparum, K1)	IC50 [2]	inhibition (Plasmodium falciparum [3])	EC50 (Plasmodium falciparum [4]; Plasmodium falciparum, 3D7)	inhibition (Plasmodium falciparum [5])	inhibition (Plasmodium falciparum [6])	EC50 (Plasmodium falciparum [1])	EC50 (Plasmodium falciparum [4])
Cn1cncc1CN1CC(N(CC2CCN(C(=O)C3CC3)CC2)S(=O)(=O)c2ccccn2)Cc2cc(C#N)ccc21 (stereo not given)	10 nM	0.75 nM	39%	11.5 nM	100%	94%		
CCS(=O)(=O)N(CC1CCN(C(=O)OC)CC1)C1Cc2cc(C#N)ccc2N(Cc2cncn2C)C1 (stereo not given)	> 5000 nM		0%	4100 nM	44%	0%		
Cn1cncc1CN1CC(N(CCCNC(=O)OC(C)(C)C)S(=O)(=O)c2ccccn2)Cc2cc(C#N)ccc21 (stereo not given)	75 nM		70%	133 nM	97%	9%		
Cn1cncc1CN1CC(N(Cc2ccc(F)cc2)S(=O)(=O)c2ccccn2)Cc2cc(C#N)ccc21 (stereo not given)	2500 nM		50%	430 nM	91%	11%		
Cn1cnc(S(=O)(=O)N(Cc2ccc(C(F)(F)F)o2)C2Cc3cc(C#N)ccc3N(Cc3cncn3C)C2)c1 (stereo not given)	75 nM		96%	78 nM	97%	54%		
Cn1cncc1CN1CC(N(Cc2ccccc2F)S(=O)(=O)c2cccc3nsnc23)Cc2cc(C#N)ccc21 (stereo not given)	1000 nM		28%	700 nM	74%	4%		
Cn1cncc1CN1CC(N(CC(=O)NC(C)(C)C)S(=O)(=O)CCN2C(=O)c3ccccc3C2=O)Cc2cc(C#N)ccc21 (stereo not given)	> 5000 nM		21%	> 5000 nM	60%	14%		
COC(=O)N(C)CCCN(C1Cc2cc(C#N)ccc2N(Cc2cncn2C)C1)S(=O)(=O)c1ccccn1 (stereo not given)	45 nM		68%	18 nM	95%	6%		
Cn1cnc(S(=O)(=O)N(Cc2ccc(S(C)(=O)=O)cc2Cl)C2Cc3cc(C#N)ccc3N(Cc3cncn3C)C2)c1 (stereo not given)	< 20 nM		98%	57 nM	99%	69%		
Cn1cncc1CN1CC(N(CC2CCN(C(=O)N3CCCC3)CC2)S(=O)(=O)c2ccccn2)Cc2cc(C#N)ccc21 (stereo not given)	65 nM		31%	35 nM	99%	91%		
COC(=O)NCCCN(C1Cc2cc(C#N)ccc2N(Cc2cncn2C)C1)S(=O)(=O)c1ccccn1 (stereo not given)	100 nM		77%	100 nM	96%	28%		
Cn1cncc1CN1CC(N(CCNC(=O)OC(C)(C)C)S(=O)(=O)c2ccccn2)Cc2cc(C#N)ccc21 (stereo not given)	240 nM		48%	230 nM	91%	9%		
Cn1cnc(S(=O)(=O)N(Cc2ccc(F)cc2)C2Cc3cc(C#N)ccc3N(Cc3cncn3C)C2)c1 (stereo not given)	100 nM		93%	40 nM	99%	50%		
COC(=O)N1CCC(CN(C2Cc3cc(C#N)ccc3N(Cc3cncn3C)C2)S(=O)(=O)c2ccc(C(=O)O)o2)CC1 (stereo not given)	675 nM		49%	> 5000 nM	89%	5%		
Cn1cnc(CN2CC(N(CC(=O)NC(C)(C)C)S(C)(=O)=O)Cc3cc(-c4ccccc4)ccc32)c1 (stereo not given)	> 5000 nM		0%	> 5000 nM	2%	0%		
Cn1cnc(S(=O)(=O)N(CC(=O)NC(C)(C)C)C2Cc3cc(C(=O)NC4CCCCC4)ccc3N(Cc3cncn3C)C2)c1 (stereo not given)	2300 nM		17%	2800 nM	66%	5%		
